ChEMBL document CHEMBL4270562, “Synthesis and evaluation of the cytotoxic activity of Furanaphthoquinones tethered to 1H-1,2,3-triazoles in Caco-2, Calu-3, MDA-MB231 cells” (Eur J Med Chem, 2018)
pIC50: −log10 of the molar value.

Legend:
[1] = Cytotoxicity against African green monkey Vero cells assessed as cell viability at 5 uM after 48 hrs by MTT assay relative to control; format: cell-based; details: chlorocebus sabaeus, read-out: Activity
Method in brief: (§1)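 Single-concentration screen at 5 μM. Cells were seeded at 32,000/well and pre-incubated 24 h at 37 °C, 5% CO2, then treated 48 h in 10% FBS DMEM or RPMI containing 0.5% DMSO. MTT (2.5 mg/mL solution, 3 h), formazan dissolved in DMSO, absorbance at 570/690 nm. Viability expressed as % of untreated cells, mean ± SD.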

Caco-2 [2] = experiment: Cytotoxicity against human Caco2 cells assessed as cell viability at 5 uM after 48 hrs by MTT assay relative to control; format: functional; details: Caco-2, 48 h, read-out: Activity; method in brief: as §1
MDA-MB-231 = experiment: Cytotoxicity against human MDA-MB-231 cells assessed as cell viability at 5 uM after 48 hrs by MTT assay relative to control; format: functional; details: MDA-MB-231, 48 h, read-out: Activity; method in brief: as §1
Calu-3 = experiment: Cytotoxicity against human Calu3 cells assessed as cell viability at 5 uM after 48 hrs by MTT assay relative to control; format: functional; details: Calu-3, 48 h, read-out: Activity; method in brief: as §1
Platelet = experiment: Inhibition of arachidonic acid-induced platelet aggregation in human platelet rich plasma at 100 uM preincubated for 2 mins followed by arachidonic acid addition and measured after 3 hrs by turbidimetric analysis; format: cell-based
Method in brief: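 Fresh platelet-rich plasma pre-incubated 2 min at 37 °C with sample (100 μM) before arachidonic acid stimulation. Aggregation was followed turbidimetrically in a lumi-aggregometer. DMSO 1% was the negative control and acetylsalicylic acid 100 μM the positive control.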

Caco-2 [3] = experiment: Cytotoxicity against human Caco2 cells assessed as cell viability after 48 hrs by MTT assay relative to control; format: functional, cell-based; details: Caco-2, 48 h
Method in brief: (§2)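 Cells seeded at 32,000/well, grown 24 h at 37 °C in 5% CO2, then exposed for 48 h to samples at 5 to 400 μM in 10% FBS DMEM or RPMI with 0.5% DMSO. Vehicle medium with 0.5% DMSO served as control. Viability was read by MTT reduction: MTT solution (2.5 mg/mL) in HBSS for 3 h, DMSO to dissolve formazan, absorbance at 570/690 nm. IC50 (tumour lines) and CC50 (Vero) were derived from survival relative to untreated cells, and SI was calculated from them.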

[4] = Effect on prothrombin time in human platelet poor plasma at 100 uM after 3 hrs; format: ADME, cell-free
Method in brief: (§3)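 Citrated platelet-poor plasma tested with sample at 100 μM, vehicle DMSO ≤1%. Clotting times (PT, aPTT) were measured on a coagulation analyzer. DMSO 1% was the negative control and rivaroxaban 100 μM the positive anticoagulant control.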

[5] = Selectivity index, ratio of CC50 for African green monkey Vero cells to IC50 for human Caco2 cells; format: toxicity; details: Vero cells (CC50) and Caco2 cells (IC50); method in brief: as §2
[6] = Cytotoxicity against African green monkey Vero cells assessed as cell viability after 48 hrs by MTT assay relative to control; format: cell-based; details: chlorocebus sabaeus; method in brief: as §2
[7] = Effect on activated thromboplastin time in human platelet poor plasma at 100 uM after 3 hrs; format: ADME, cell-free; method in brief: as §3

For `O=C1C2=C(OC(c3cn(-c4ccc([N+](=O)[O-])cc4)nn3)C2)C(=O)c2ccccc21` (stereo not given), the viability at 48 h, 5 µM [1] was 63.6%, the viability at 5 µM (Caco-2 [2]) was 95.5% and the viability at 5 µM (MDA-MB-231) was 97.4%. For the same compound, the viability at 5 µM (Calu-3) was 120%.
With `Cc1ccc(-n2cc(C3CC4=C(O3)c3ccccc3C(=O)C4=O)nn2)cc1` (stereo not given) the viability at 48 h, 5 µM [1] was 41.8%, the viability at 5 µM (Caco-2 [2]) was 33.3% and the viability at 5 µM (MDA-MB-231) was 90.7%. The viability at 5 µM (Calu-3) was 111%.
`COc1ccc(-n2cc(C3CC4=C(O3)C(=O)c3ccccc3C4=O)nn2)cc1` (stereo not given) gave a viability at 48 h, 5 µM [1] of 64.8%, a viability at 5 µM (Caco-2 [2]) of 81.8% and a viability at 5 µM (MDA-MB-231) of 99.6%. The viability at 5 µM (Calu-3) was 125%.
Compound `O=C1C(=O)c2ccccc2C2=C1CC(c1cn(-c3ccc(Cl)cc3)nn1)O2` (stereo not given) has a viability at 48 h, 5 µM [1] of 59.3%, a viability at 5 µM (Caco-2 [2]) of 46.4% and a viability at 5 µM (MDA-MB-231) of 46.5%. For the same compound, the viability at 5 µM (Calu-3) was 122%.
Compound `O=C1C(=O)c2ccccc2C2=C1CC(c1cn(-c3ccc(F)cc3)nn1)O2` (stereo not given) has a viability at 48 h, 5 µM [1] of 55.8%, a viability at 5 µM (Caco-2 [2]) of 37.9% and a viability at 5 µM (MDA-MB-231) of 41.5%. For the same compound, the viability at 5 µM (Calu-3) was 117%.
With `O=C1C(=O)c2ccccc2C2=C1CC(c1cn(-c3ccc([N+](=O)[O-])cc3)nn1)O2` (stereo not given) the viability at 48 h, 5 µM [1] was 88.7%, the viability at 5 µM (Caco-2 [2]) was 86.9% and the viability at 5 µM (MDA-MB-231) was 99.2%. For the same compound, the viability at 5 µM (Calu-3) was 133%.
In the case of `COc1ccc(-n2cc(C3CC4=C(O3)c3ccccc3C(=O)C4=O)nn2)cc1` (stereo not given), the viability at 48 h, 5 µM [1] was 34.1%, the viability at 5 µM (Caco-2 [2]) was 23% and the viability at 5 µM (MDA-MB-231) was 41.1%. The viability at 5 µM (Calu-3) was 113%.
Compound `Cc1ccc(-n2cc(C3CC4=C(O3)C(=O)c3ccccc3C4=O)nn2)cc1` (stereo not given) has a viability at 48 h, 5 µM [1] of 74%, a viability at 5 µM (Caco-2 [2]) of 88% and a viability at 5 µM (MDA-MB-231) of 95.3%. For the same compound, the viability at 5 µM (Calu-3) was 112%.
Work on `O=C1C(=O)c2ccccc2C2=C1CC(c1cn(-c3cc(Cl)ccc3Cl)nn1)O2` (stereo not given) yielded a viability at 48 h, 5 µM [1] of 74.7%, a viability at 5 µM (Caco-2 [2]) of 78.1% and a viability at 5 µM (MDA-MB-231) of 82.1%. For the same compound, the viability at 5 µM (Calu-3) was 118%.
Work on `O=C1C2=C(OC(c3cn(-c4cc(Cl)ccc4Cl)nn3)C2)C(=O)c2ccccc21` (stereo not given) yielded a viability at 48 h, 5 µM [1] of 90.4%, a viability at 5 µM (Caco-2 [2]) of 85.8% and a viability at 5 µM (MDA-MB-231) of 104%. It also gave a viability at 5 µM (Calu-3) of 139%.
With `O=C1C(=O)c2ccccc2C2=C1CC(c1cn(-c3ccccc3)nn1)O2` (stereo not given) the Activity (Platelet) was “Non-Toxic”, the viability at 48 h, 5 µM [1] was 68% and the viability at 5 µM (Caco-2 [2]) was 23.9%. The pIC50 (Caco-2 [3]) was 5.35, the viability at 5 µM (MDA-MB-231) was 87.7% and the Activity [4] was “Non-Toxic”. It also gave a selectivity ratio [5] of 6.25, a CC50 at 48 h [6] of 28 µM and a viability at 5 µM (Calu-3) of 110%. For the same compound, the Activity [7] was “Non-Toxic”.
With `O=C1C2=C(OC(c3cn(-c4ccc(Cl)cc4)nn3)C2)C(=O)c2ccccc21` (stereo not given) the viability at 48 h, 5 µM [1] was 78.1%, the viability at 5 µM (Caco-2 [2]) was 82.1% and the viability at 5 µM (MDA-MB-231) was 103%. It also gave a viability at 5 µM (Calu-3) of 134%.
Work on `O=C1C2=C(OC(c3cn(-c4ccc(F)cc4)nn3)C2)C(=O)c2ccccc21` (stereo not given) yielded a viability at 48 h, 5 µM [1] of 73%, a viability at 5 µM (Caco-2 [2]) of 77.3% and a viability at 5 µM (MDA-MB-231) of 97.9%. The viability at 5 µM (Calu-3) was 104%.
`O=C1C2=C(OC(c3cn(-c4ccccc4)nn3)C2)C(=O)c2ccccc21` (stereo not given) showed a viability at 48 h, 5 µM [1] of 76.2%, a viability at 5 µM (Caco-2 [2]) of 88.3% and a viability at 5 µM (MDA-MB-231) of 109%. The viability at 5 µM (Calu-3) was 113%.
In the case of `O=C1C(=O)c2ccccc2C2=C1CC(c1cn(-c3ccc(Cl)c(Cl)c3)nn1)O2` (stereo not given), the viability at 48 h, 5 µM [1] was 81%, the viability at 5 µM (Caco-2 [2]) was 94.4% and the viability at 5 µM (MDA-MB-231) was 90.2%. The viability at 5 µM (Calu-3) was 111%.
Compound `O=C1C2=C(OC(c3cn(-c4ccc(Cl)c(Cl)c4)nn3)C2)C(=O)c2ccccc21` (stereo not given) has a viability at 48 h, 5 µM [1] of 78.7%, a viability at 5 µM (Caco-2 [2]) of 83.9% and a viability at 5 µM (MDA-MB-231) of 96.6%. The viability at 5 µM (Calu-3) was 111%.
